Compound activity from PubChem.
Only some compounds are listed: those with a hit (about 1.3% of all), similar ones and a draw of the others.
TPT1 inh: inhibitors of Candida albicans tRNA 2'-phosphotransferase TPT1; recombinant caTPT1, FP RNA substrate dephosphorylation; inhibition, % at 5 µM; actives 0.81% (n = 300,000); AID 1962;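 active = inhibition above the mean of all tested compounds plus 3 SD, set per screening campaign, cut at about 24% in these data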
HNF4A DNA FP: change in binding of human HNF4 alpha to DNA; P41235; HNF4a-FITC DNA binding, fluorescence polarization, 1 h; activity change, % at 10 µM; actives 0.3% (n = 360,000); in the data active = activity change above about 30%, passing the limit was not always enough
aDG glyco act: alpha-DG glycosylation activation | Pro5-aDG cells, alpha-DG glycosylation AlphaScreen (IIH6); 0% Pro5, 100% B10-LARGE cell signal | activation, % at 10 µM | actives 0.22% (n = 360,000);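 active = activation of at least 8% versus controls, or a plate z-score of at least 8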;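 also: Pro5 are CHO cells carrying HIG-tagged alpha-DG that lacks glycosylation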
Rpn11 inh: blocks the human proteasome subunit Rpn11; actives 0.59% (n = 360,000); human 26S proteasome, Ub4-pepOG fluorescence polarization; 20S core pre-blocked with epoxomicin; O00487; inhibition, % at 20 µM; AID 588493;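 active = inhibition at 20 µM, scaled to each plate's controls, above about 33%, limit read from the data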
Target sequence (O00487 whole entry, looked up): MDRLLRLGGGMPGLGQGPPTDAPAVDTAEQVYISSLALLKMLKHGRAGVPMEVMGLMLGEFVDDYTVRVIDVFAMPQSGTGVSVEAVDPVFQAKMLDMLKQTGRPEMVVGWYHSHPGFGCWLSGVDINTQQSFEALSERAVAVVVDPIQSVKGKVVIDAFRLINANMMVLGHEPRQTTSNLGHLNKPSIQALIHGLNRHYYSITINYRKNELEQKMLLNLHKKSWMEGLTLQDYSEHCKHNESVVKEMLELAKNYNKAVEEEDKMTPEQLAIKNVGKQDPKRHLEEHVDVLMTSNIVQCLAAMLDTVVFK
XiGFP reactiv: X-chromosome reactivation activator; actives 0.055% (n = 360,000); XiGFP mouse fibroblasts, % GFP-positive cells imaging, 3 d; cells co-treated with 5-aza-dC sensitizer; scaled so ellipticine positive control = 100%; activation, % at 7.58 µM;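 active = mean normalized replicate activation at least 10% and every replicate at or above 10%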
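Schedule: 3 d treatment, 15 min room-temperature fixation; system: 68-5-11 XiGFP fibroblast line; buffer or medium: DMEM plus 5-aza-dC sensitizer; control set: ellipticine 6 µM positive control; compound: one concentration, pinned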
CSN deneddyl inh: CSN deneddylation inhibition | actives 0.38% (n = 360,000) | Q92905 | inhibition, % at 12.5 µM | Purified CSN, SCF-Nedd8-OG deneddylation, fluorescence polarization;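 active = pattern-corrected inhibition above about 35%, with an unprinted fluorescence ratio check between 0.5 and 1.5, limit read from the data, passing the limit was not always enough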
Target sequence (Q92905 whole entry, looked up, one chain of several): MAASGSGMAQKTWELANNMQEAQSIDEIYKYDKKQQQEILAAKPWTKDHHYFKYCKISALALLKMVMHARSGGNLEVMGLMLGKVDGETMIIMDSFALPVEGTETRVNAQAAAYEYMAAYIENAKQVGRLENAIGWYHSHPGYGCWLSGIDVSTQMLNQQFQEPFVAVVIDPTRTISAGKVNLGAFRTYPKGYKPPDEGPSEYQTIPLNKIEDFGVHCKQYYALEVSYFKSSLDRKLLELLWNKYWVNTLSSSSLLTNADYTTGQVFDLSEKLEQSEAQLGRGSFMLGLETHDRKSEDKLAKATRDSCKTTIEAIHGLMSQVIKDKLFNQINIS
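Detection – fluorescence polarization · System – HEK293T-derived human Csn5 enzyme · Controls – substrate-only high control, full reaction low control · Timing – 90 min, room temperature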
TPT1 inh confirm: confirmation of Candida albicans TPT1 inhibitors; inhibition, % at 5 µM; recombinant caTPT1, fluorescence polarization, RNase T1 coupled; shares compounds with TPT1 inh; actives 74% (n = 2,400);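 active = inhibition above the primary screen limit, the mean inhibition of all tested compounds plus 3 SD, cut at about 25% in these data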
RNase T1 counter: RNase T1 inhibition in TPT1 counter-screen; shares compounds with TPT1 inh; RNase T1 cleavage, fluorescence polarization, 1536-well; inhibition, % at 5 µM; actives 83% (n = 2,400);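 active = inhibition above the solvent-only control well mean plus 3 SD, limit set per screening run, cut at about 23% in these data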;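 also: inhibitors block cleavage so intact labeled substrate keeps polarization high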
Target sequence (P00651 whole entry, looked up): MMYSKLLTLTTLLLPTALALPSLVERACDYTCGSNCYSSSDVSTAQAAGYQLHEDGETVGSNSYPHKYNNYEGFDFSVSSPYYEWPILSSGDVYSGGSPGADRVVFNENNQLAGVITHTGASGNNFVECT
Large screens that a line does not name were inactive (follow-up assays come after a bar, where shown); ! = not confirmed by another sample.

COc1cc(/C=C(\C#N)c2[nH]nc(N)c2C#N)cc(OC)c1O	TPT1 inh 25 (no result: XiGFP reactiv) | TPT1 inh confirm 33 | RNase T1 counter 37
N=C(N)SCc1nc2ccccc2c(=O)n1-c1ccccc1	TPT1 inh 26! | TPT1 inh confirm 28 | RNase T1 counter 37
CCOC(=O)C1=C(c2ccccc2)N=c2sc(=Cc3cc(OC)c(OC)c(OC)c3)c(=O)n2C1c1cccs1 (stereo unspecified)	none (no result: TPT1 inh)
O=C(Nc1ccccc1)NC1CCN(Cc2ccccc2)CC1	TPT1 inh 30 | TPT1 inh confirm inactive | RNase T1 counter inactive
COc1cc(/C=C2\SC(N)=NC2=O)ccc1OCC(=O)Nc1ccc(C)cc1	none
C[C@@H]1CCCCO[C@H](CN(C)C(=O)Nc2ccccc2)[C@H](C)CN([C@H](C)CO)C(=O)c2cc(NC(=O)C3CCCCC3)ccc2O1	none (no result: TPT1 inh, HNF4A DNA FP, aDG glyco act, Rpn11 inh, CSN deneddyl inh)
CCOc1ccc2nc(/N=C/c3nc(-c4ccc(Br)cc4)oc3O)sc2c1	TPT1 inh 50 (not shown: Rpn11 inh) | TPT1 inh confirm 58 | RNase T1 counter 68
C[C@@H]1CN([C@H](C)CO)C(=O)c2cc(-c3ccccc3F)cnc2O[C@@H]1CN(C)Cc1ccccc1	none (no result: TPT1 inh, HNF4A DNA FP, aDG glyco act, Rpn11 inh, CSN deneddyl inh)
CN(C)c1ccc(/C=C(\C#N)c2ccccn2)cc1	TPT1 inh 86 (not shown: Rpn11 inh) | TPT1 inh confirm 83 | RNase T1 counter 92
C=CCn1c(=O)c(C(=O)Nc2ccccc2C(=O)OCC)c(O)c2ccccc21	none (no result: XiGFP reactiv)
CCOC(=O)c1sc(N)c(C#N)c1COC(=O)CNC(=O)c1cc(OC)c(OC)c(OC)c1	TPT1 inh 79, HNF4A DNA FP 99, CSN deneddyl inh 71 (not shown: Rpn11 inh, XiGFP reactiv) | TPT1 inh confirm 92 | RNase T1 counter 103
Cc1c(Cc2ccccc2)sc(/N=C/c2ccc3ccccc3c2)c1C(N)=O	TPT1 inh 56 (no result: XiGFP reactiv) | TPT1 inh confirm inactive | RNase T1 counter inactive
N#C/C(=C\c1ccc(O)c(O)c1)C(=O)c1ccc(O)c(O)c1	TPT1 inh 27 (not shown: Rpn11 inh) | TPT1 inh confirm 69 | RNase T1 counter 74
O=C(N/N=C\c1c(O)ccc2ccccc12)c1ccc(Cn2cccn2)o1	TPT1 inh 40 (not shown: Rpn11 inh) | TPT1 inh confirm 45 | RNase T1 counter 49
Cc1nc(SCc2ccc(F)cc2)n[nH]1	none
COc1ccc2c3c([nH]c2c1)[C@@H](CO)N(C(=O)c1cccc(F)c1)CC31CCN(C(C)=O)CC1	none (no result: TPT1 inh, HNF4A DNA FP, aDG glyco act, Rpn11 inh, CSN deneddyl inh)
O=C(/C=C/c1cn(CC(O)CN2CCOCC2)c2ccccc12)c1cccs1 (stereo unspecified)	TPT1 inh 63 (no result: HNF4A DNA FP, aDG glyco act, Rpn11 inh, XiGFP reactiv, CSN deneddyl inh) | TPT1 inh confirm 82 | RNase T1 counter 88
C[C@@H]1CN([C@@H](C)CO)C(=O)c2cc(NS(C)(=O)=O)ccc2O[C@H]1CN(C)S(=O)(=O)c1ccccc1	none (no result: TPT1 inh, HNF4A DNA FP, aDG glyco act, Rpn11 inh, CSN deneddyl inh)
COc1ccc(/C=C2\SC(c3ccc(C)cc3)=NC2=O)cc1OC	TPT1 inh 87, HNF4A DNA FP 86 (not shown: Rpn11 inh, XiGFP reactiv) | TPT1 inh confirm 84 | RNase T1 counter 90
Cc1cccc(N2CC(C(=O)Nc3cccc(S(=O)(=O)N4CCCCC4)c3)CC2=O)c1C (stereo unspecified)	none (no result: TPT1 inh)
Cc1ccc(/C=N/c2sc(Cc3ccccc3)c(C)c2C(N)=O)o1	none
Cc1ccc2c(c1)S/C(=C\c1cccc[n+]1C)N2CCO	none
Cc1ccc(S(=O)(=O)N(C)C[C@H]2OCCCC[C@@H](C)Oc3ccc(NC(=O)Nc4ccccc4)cc3C(=O)N([C@@H](C)CO)C[C@@H]2C)cc1	none (no result: TPT1 inh, HNF4A DNA FP, aDG glyco act, Rpn11 inh, CSN deneddyl inh)
Cc1ccc(NC(=O)CN2C(=O)N/C(=C/c3cc(C)n(-c4cccc(C(=O)O)c4)c3C)C2=O)cc1	none (no result: TPT1 inh)
N#Cc1cc(Sc2ccccn2)c([N+](=O)[O-])cc1C#N	TPT1 inh 38, Rpn11 inh 57 | TPT1 inh confirm 36 | RNase T1 counter 45
COc1cccc(OC)c1C(=O)Nc1ccc2c(c1)Cc1ccccc1-2	none
O=C(Cn1cnc2ccccc21)N/N=C/c1cccc([N+](=O)[O-])c1	TPT1 inh 36 | TPT1 inh confirm inactive | RNase T1 counter inactive
CC1(C)N=C(N)N=C(N)N1c1ccc(OCC(=O)Nc2ccccc2)c(Cl)c1	none (no result: TPT1 inh)
Cn1nnnc1SCc1ccc(CSc2nnnn2C)cc1	TPT1 inh 55 | TPT1 inh confirm inactive | RNase T1 counter inactive
COC(=O)C1(C)NC(c2ccccc2F)C2C(=O)N(c3ccccc3)C(=O)C21 (stereo unspecified)	none
C[C@@H]1CN([C@@H](C)CO)C(=O)c2cccc(NC(=O)Nc3ccc(F)cc3)c2O[C@@H]1CN(C)CC1CC1	none (no result: TPT1 inh, HNF4A DNA FP, aDG glyco act, Rpn11 inh, CSN deneddyl inh)
O=[N+]([O-])c1ccc(N(c2ccccc2)c2ccccc2)cc1	TPT1 inh 30 (not shown: Rpn11 inh, XiGFP reactiv) | TPT1 inh confirm 32 | RNase T1 counter 46
O=C(C[C@H]1CC[C@H](NC(=O)C2CC2)[C@@H](CO)O1)NC1CCC1	none (no result: TPT1 inh, HNF4A DNA FP, aDG glyco act, Rpn11 inh, CSN deneddyl inh)
CC(=O)c1sc(N/N=C\c2ccccc2O)nc1C	TPT1 inh 136, HNF4A DNA FP 35 (not shown: Rpn11 inh) | TPT1 inh confirm 118 | RNase T1 counter 115
CN(C)c1ccc(/C=C/C(=O)c2c(O)c3ccccc3oc2=O)cc1	TPT1 inh 55 (not shown: Rpn11 inh) | TPT1 inh confirm 70 | RNase T1 counter 80
COc1cc([N+](=O)[O-])ccc1N/C=C/C(=O)c1cccs1	TPT1 inh 167 (not shown: Rpn11 inh, XiGFP reactiv) | TPT1 inh confirm 143 | RNase T1 counter 136
COc1cc(/C=C2\SC(N)=NC2=O)cc(Br)c1O	TPT1 inh 59, HNF4A DNA FP 38, CSN deneddyl inh 47 (not shown: Rpn11 inh) | TPT1 inh confirm 69 | RNase T1 counter 78
COc1ccc(Cc2c(-c3ccco3)nc3ccc(Br)cn23)c(C)c1	none (no result: TPT1 inh)
COc1cccc(CN2[C@@H](CO)[C@H](c3ccccc3)C23CN(C(=O)C2CCCC2)C3)c1	none (no result: TPT1 inh, HNF4A DNA FP, aDG glyco act, Rpn11 inh, CSN deneddyl inh)
COC(=O)C1(C)NC(c2ccc(Cl)cc2)C2C(=O)N(c3ccccc3)C(=O)C21 (stereo unspecified)	TPT1 inh 82 | TPT1 inh confirm inactive | RNase T1 counter inactive
CC1(C)CCN2CCC(C)(C)c3c(O)ccc1c32	TPT1 inh 48, XiGFP reactiv 80 | TPT1 inh confirm 36 | RNase T1 counter 50
